Measured values taken from ChEMBL document CHEMBL3421533, “The Discovery of Orally Bioavailable Tyrosine Threonine Kinase (TTK) Inhibitors: 3-(4-(heterocyclyl)phenyl)-1H-indazole-5-carboxamides as Anticancer Agents” (J Med Chem, 2015).

What was measured:
[1] = Cytotoxicity against human HCT116 cells after 5 days by sulforhodamine B assay; format: functional, HCT-116; details: Homo sapiens, HCT-116, 120 h
Summary of the method: (§1)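 Cancer lines were seeded at 800–6000 cells per well according to growth rate, 24 h before compound overlay. After culture, cells were fixed in situ and stained with sulforhodamine B. GI50 values were derived by curve fitting.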

[2] = biological target: T1, Dual specificity protein kinase TTK (Homo sapiens, UniProt P33981); assay: Inhibition of amino terminal GST-fused full length human TTK using His6-SUMO-TTK-N as substrate preincubated for 15 mins prior to ATP addition by indirect ELISA detection system
T1 sequence (P33981 whole entry): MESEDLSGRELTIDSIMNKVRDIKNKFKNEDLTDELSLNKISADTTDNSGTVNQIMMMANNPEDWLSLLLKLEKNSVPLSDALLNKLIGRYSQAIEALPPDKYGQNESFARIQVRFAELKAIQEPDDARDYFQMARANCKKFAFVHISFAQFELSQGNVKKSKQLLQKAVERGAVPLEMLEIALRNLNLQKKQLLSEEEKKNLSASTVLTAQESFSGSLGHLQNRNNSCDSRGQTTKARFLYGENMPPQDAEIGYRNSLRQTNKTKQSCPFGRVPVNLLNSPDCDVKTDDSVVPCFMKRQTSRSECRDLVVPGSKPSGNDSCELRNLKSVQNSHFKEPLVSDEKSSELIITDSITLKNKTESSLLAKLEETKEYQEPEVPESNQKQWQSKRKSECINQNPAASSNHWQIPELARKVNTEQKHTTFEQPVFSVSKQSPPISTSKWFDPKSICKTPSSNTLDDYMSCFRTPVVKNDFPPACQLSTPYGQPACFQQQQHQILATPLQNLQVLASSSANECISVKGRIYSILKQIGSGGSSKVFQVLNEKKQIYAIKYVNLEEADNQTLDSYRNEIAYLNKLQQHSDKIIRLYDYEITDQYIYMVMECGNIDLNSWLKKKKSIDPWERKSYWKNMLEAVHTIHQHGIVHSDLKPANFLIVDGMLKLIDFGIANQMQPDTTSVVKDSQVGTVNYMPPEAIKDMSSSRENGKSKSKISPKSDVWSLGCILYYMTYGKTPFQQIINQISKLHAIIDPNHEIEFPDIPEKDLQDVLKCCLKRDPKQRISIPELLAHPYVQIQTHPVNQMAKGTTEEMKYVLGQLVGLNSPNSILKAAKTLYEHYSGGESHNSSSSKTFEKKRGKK

[3] = biological target: Vascular endothelial growth factor receptor 2 (Homo sapiens, UniProt P35968); assay: Inhibition of recombinant KDR (unknown origin) preincubated for 15 mins prior to ATP addition by FRET-based homogenous assay
Vascular endothelial growth factor receptor 2, sequence (P35968 whole entry): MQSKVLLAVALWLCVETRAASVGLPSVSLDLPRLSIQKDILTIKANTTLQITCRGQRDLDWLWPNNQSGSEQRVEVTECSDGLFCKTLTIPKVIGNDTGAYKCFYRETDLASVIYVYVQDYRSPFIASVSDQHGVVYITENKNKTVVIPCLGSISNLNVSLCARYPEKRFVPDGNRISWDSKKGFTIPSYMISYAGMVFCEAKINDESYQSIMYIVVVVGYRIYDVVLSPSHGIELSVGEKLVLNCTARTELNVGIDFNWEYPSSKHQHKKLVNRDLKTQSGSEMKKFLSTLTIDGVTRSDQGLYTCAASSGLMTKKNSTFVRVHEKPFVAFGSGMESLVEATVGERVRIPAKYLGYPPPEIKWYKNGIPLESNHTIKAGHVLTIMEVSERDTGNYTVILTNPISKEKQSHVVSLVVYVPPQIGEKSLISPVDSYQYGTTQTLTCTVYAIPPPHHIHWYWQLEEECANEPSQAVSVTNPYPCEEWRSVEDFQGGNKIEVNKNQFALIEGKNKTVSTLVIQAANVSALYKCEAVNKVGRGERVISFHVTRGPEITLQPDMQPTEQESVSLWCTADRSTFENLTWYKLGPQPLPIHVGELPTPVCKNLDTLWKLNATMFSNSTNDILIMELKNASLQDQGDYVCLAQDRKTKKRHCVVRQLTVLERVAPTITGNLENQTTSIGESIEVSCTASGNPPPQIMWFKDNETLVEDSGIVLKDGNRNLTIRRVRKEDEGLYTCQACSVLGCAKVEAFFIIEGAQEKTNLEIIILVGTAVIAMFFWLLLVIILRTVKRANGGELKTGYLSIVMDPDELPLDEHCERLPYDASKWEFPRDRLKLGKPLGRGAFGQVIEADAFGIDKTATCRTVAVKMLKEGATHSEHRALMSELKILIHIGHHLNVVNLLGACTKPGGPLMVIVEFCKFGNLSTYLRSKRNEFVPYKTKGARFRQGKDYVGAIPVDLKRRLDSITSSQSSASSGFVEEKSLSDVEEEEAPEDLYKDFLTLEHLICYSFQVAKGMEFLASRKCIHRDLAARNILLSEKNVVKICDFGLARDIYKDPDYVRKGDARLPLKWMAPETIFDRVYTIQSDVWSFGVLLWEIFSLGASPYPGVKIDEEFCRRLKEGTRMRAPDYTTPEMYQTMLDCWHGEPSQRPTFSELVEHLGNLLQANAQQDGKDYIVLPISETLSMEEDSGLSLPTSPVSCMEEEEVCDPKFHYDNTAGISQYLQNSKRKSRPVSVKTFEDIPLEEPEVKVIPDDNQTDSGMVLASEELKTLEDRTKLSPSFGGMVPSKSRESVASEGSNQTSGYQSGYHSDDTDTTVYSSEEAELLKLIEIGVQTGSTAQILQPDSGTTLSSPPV

MDA-MB-468 = assay: Cytotoxicity against human MDA-MB-468 cells after 5 days by sulforhodamine B assay; format: functional; details: Homo sapiens, MDA-MB-468, 120 h; summary of the method: as §1
[4] = Half life in mouse liver microsomes at 1 uM by LC-MS analysis; format: ADME; details: liver microsomes
Aurora kinase A = biological target: T2, Aurora kinase A (Homo sapiens, UniProt O14965); assay: Inhibition of recombinant AURKA (unknown origin) preincubated for 15 mins prior to ATP addition by FRET-based homogenous assay
T2 sequence (O14965 whole entry): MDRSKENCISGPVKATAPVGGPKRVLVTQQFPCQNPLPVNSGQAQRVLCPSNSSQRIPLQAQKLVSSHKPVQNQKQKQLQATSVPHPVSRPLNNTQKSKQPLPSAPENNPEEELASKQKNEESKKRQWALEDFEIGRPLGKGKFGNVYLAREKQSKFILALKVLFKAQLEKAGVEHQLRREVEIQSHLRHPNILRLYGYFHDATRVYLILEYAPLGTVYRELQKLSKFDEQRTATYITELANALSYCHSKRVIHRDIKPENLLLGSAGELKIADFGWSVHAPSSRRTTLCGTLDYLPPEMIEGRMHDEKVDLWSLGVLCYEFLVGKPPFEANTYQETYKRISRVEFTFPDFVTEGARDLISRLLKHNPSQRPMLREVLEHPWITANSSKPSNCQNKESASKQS

[5] = Half life in rat liver microsomes at 1 uM by LC-MS analysis; format: ADME; details: liver microsomes
[6] = Antitumor activity against human HCT116 cells xenografted in nude mouse assessed as tumor growth inhibition at 30 mg/kg, po qd administered for 21 days measured on day 22 relative to vehicle-treated control; format: functional; details: HCT-116, read-out: TGI
[7] = biological target: Aurora kinase B/Inner centromere protein (Homo sapiens, UniProt Q96GD4); assay: Inhibition of AURKB/INCENP (unknown origin) preincubated for 15 mins prior to ATP addition by FRET-based homogenous assay; format: protein-complex assay
Aurora kinase B/Inner centromere protein, sequence (Q96GD4 whole entry): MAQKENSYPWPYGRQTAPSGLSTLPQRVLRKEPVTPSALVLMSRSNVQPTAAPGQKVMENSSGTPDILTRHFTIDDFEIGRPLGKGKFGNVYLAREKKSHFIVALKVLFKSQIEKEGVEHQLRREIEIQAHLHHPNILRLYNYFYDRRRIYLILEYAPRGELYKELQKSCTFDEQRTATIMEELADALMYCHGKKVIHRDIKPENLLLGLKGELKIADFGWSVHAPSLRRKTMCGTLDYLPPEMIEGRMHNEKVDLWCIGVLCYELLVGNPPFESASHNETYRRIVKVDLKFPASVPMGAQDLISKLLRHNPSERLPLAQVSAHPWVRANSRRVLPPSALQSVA
Aurora kinase B/Inner centromere protein, sequence (Q9NQS7 whole entry, further chain): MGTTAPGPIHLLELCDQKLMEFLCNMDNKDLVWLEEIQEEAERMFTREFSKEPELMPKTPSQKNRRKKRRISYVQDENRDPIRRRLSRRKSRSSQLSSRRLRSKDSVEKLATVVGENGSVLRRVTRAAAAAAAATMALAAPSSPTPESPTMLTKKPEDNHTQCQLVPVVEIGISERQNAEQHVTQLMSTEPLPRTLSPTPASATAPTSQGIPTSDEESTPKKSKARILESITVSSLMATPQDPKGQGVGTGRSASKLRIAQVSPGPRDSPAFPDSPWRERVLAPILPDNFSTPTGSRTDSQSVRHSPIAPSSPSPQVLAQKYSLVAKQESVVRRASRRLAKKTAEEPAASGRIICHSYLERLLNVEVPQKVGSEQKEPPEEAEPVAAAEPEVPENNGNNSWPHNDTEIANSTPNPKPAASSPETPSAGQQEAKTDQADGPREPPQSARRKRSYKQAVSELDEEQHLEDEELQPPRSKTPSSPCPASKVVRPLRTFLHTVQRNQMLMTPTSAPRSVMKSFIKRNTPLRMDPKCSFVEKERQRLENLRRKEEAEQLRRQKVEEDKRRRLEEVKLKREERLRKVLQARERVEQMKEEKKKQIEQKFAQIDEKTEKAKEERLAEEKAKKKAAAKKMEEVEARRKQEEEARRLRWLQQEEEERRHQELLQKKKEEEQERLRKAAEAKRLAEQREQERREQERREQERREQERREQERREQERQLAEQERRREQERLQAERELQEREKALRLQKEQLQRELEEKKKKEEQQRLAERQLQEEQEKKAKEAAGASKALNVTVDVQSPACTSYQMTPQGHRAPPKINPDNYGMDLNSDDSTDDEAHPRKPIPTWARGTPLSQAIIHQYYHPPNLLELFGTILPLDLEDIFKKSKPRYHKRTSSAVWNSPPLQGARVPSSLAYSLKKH
Summary of the method: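 The enzyme was AURKB/INCENP in a FRET-based homogeneous assay run to kit specifications, with ATP at 128 μM. […] Each IC50 came from a single determination, reported with its standard fitting error.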

Row | SMILES | IC50 [2] [nM] | IC50 [3] [nM] | half-life at 1 µM [4] [min] | IC50 (Aurora kinase A) [nM] | half-life at 1 µM [5] [min] | IC50 [7] [nM] | GI50 [1] [nM] | GI50 (MDA-MB-468) [nM] | inhibition in vivo at 30 mg/kg [6] [%]
1 | O=C(CC1(N2CCOCC2)CCCCC1)Nc1ccc2[nH]nc(-c3ccc(N4CCOCC4)cc3)c2c1 | 12 | 1200 | 5.8 | 2100 | 10 |  | 94 | 440 | 
2 | Cc1cc(N2CCOCC2)ccc1Nc1nc(NC2CCCCC2)c2nc[nH]c2n1 |  |  |  |  |  |  |  |  | 49

More lines, in order of falling IC50 [2], values ahead:

Row | IC50 [2] [nM] | IC50 [3] [nM] | half-life at 1 µM [4] [min] | IC50 (Aurora kinase A) [nM] | half-life at 1 µM [5] [min] | IC50 [7] [nM] | SMILES | GI50 [1] [nM] | GI50 (MDA-MB-468) [nM] | inhibition in vivo at 30 mg/kg [6] [%]
3 | 8 |  | 29 | 2300 | 15 |  | CN1CCC(Oc2ccc(-c3n[nH]c4ccc(NC(=O)C(c5ccsc5)C5CCCC5)cc34)cc2)CC1 (racemic) | 59 | 190 | 
4 | 7.7 | 3800 | 1.7 | 2300 | 1.5 | 750 | O=C(NCC1(N2CCOCC2)CCCCC1)c1ccc2[nH]nc(-c3ccc(N4CCOCC4)cc3)c2c1 | 39 | 190 | 
5 | 2.7 | 2900 | 21 | 2000 | 24 |  | CN1CCC(Oc2ccc(-c3n[nH]c4ccc(C(=O)NC(c5ccsc5)C5CCCC5)cc34)cc2)CC1 (racemic) | 17 | 90 | 
